From ChEMBL document CHEMBL4028876, “Discovery of a Novel Piperidine-Based Inhibitor of Cholesteryl Ester Transfer Protein (CETP) That Retains Activity in Hypertriglyceridemic Plasma” (J Med Chem, 2017) come the findings set out here.

The target of data set [1] is T1, Cholesteryl ester transfer protein (Homo sapiens, UniProt P11597).
T1 sequence (P11597 whole entry): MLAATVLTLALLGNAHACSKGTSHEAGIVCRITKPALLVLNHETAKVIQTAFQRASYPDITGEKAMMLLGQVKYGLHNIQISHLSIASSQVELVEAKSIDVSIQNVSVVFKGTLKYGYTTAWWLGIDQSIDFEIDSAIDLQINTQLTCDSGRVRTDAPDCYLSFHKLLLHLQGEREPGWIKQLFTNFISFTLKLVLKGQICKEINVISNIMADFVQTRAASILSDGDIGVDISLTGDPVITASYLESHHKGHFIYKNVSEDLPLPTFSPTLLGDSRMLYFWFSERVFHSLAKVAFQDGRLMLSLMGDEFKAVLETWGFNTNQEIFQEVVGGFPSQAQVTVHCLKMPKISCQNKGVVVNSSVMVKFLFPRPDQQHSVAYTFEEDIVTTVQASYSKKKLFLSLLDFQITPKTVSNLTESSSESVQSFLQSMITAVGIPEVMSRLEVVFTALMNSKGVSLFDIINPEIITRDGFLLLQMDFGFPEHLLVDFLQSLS
In words: Inhibition of CETP in human plasma measured every 30 mins for 120 mins by fluorescence method. In outline:
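Pooled EDTA plasma from healthy male donors (final 50%) with compound in DMSO (final 1%). The reaction is started with fluorescent donor solution. Activity is the 30–90 min slope. IC50 is fitted to duplicate wells by a logistic equation.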

The nature of data set [2]: 1-Octanol-phosphate buffered saline partition coefficient, log D of compound at […] by tandem mass spectrometry method. The class given is physicochemical.
Data set [3] has as its system Rattus norvegicus. In words: Toxicity in cannulated Sprague-Dawley rat assessed as increase in plasma aldosterone levels at 5 mg/kg, iv by radioimmunoassay. Type of data set: organism-based. To be noted: in vivo.
The next data set has as its system NCI-H295R. Description: Toxicty in human NCI-H295R cells assessed as increase in aldosterone levels at 0.1 to 10000 nM after 24 hrs by scintillation proximity assay. Type of data set: toxicity, cell-based. As to conditions: 10 µM. For orientation: SPA uses beads or plates that emit light when radiolabelled molecules are held near them.
In data set [4] the test system is Rattus norvegicus. Description: Toxicity in cannulated Sprague-Dawley rat assessed as increase in mean arterial pressure at 5 mg/kg, iv by blood pressure transducer based method. As to conditions: in vivo. The class given is organism-based.
Data set [5] can be described thus: Half life in Sprague-Dawley rat at 1 mg/kg, iv or 3 mg/kg, po by LC-ESI-MS/MS analysis. Type of data set: ADME, organism-based. As to conditions: in vivo. In outline: (§1)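 Conscious 7-week-old male Sprague-Dawley rats on standard diet with free water. Dosing is 1 mg/kg iv bolus in N-methylpyrrolidin-2-one/PEG 200, or 3 mg/kg oral suspension in 0.5% aqueous methylcellulose. Blood is sampled at various time points after administration.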

Data set [6] is described as follows: Volume of distribution in Sprague-Dawley rat at 1 mg/kg, iv or 3 mg/kg, po by LC-ESI-MS/MS analysis. The class given is ADME, organism-based. As to conditions: in vivo. In outline:
as §1

Data set [7] is described as follows: Oral bioavailability in Sprague-Dawley rat at 3 mg/kg by LC-ESI-MS/MS analysis. Type of data set: ADME, organism-based. To be noted: in vivo. In outline: as §1
The target of data set [8] is T2, Cytochrome P450 3A4 (Homo sapiens, UniProt P08684). In words: Inhibition of CYP3A4 (unknown origin) in the presence of testosterone. Type of data set: ADME.
T2 sequence (P08684 whole entry): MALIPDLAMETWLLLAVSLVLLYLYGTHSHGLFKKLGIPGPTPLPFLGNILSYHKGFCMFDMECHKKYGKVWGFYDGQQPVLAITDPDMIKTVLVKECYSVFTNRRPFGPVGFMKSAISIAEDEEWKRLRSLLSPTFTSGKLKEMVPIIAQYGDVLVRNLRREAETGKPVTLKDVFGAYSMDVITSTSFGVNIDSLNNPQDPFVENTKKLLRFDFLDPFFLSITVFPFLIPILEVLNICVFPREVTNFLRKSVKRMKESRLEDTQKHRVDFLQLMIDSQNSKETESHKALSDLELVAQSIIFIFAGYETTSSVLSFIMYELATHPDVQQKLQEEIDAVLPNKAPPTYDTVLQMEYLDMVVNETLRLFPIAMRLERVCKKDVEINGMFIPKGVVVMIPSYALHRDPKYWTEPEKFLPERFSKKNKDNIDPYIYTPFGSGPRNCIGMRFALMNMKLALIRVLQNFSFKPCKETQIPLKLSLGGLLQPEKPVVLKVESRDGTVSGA
Data set [9] can be described thus: Clearance in Sprague-Dawley rat plasma at 1 mg/kg, iv or 3 mg/kg, po by LC-ESI-MS/MS analysis. The class given is ADME, organism-based. In outline:
as §1

For a further data set, the target named is Cytochrome P450 2C9 (Homo sapiens, UniProt P11712). In words: Inhibition of CYP2C9 (unknown origin). The class given is ADME.
Sequence of Cytochrome P450 2C9 (P11712 whole entry): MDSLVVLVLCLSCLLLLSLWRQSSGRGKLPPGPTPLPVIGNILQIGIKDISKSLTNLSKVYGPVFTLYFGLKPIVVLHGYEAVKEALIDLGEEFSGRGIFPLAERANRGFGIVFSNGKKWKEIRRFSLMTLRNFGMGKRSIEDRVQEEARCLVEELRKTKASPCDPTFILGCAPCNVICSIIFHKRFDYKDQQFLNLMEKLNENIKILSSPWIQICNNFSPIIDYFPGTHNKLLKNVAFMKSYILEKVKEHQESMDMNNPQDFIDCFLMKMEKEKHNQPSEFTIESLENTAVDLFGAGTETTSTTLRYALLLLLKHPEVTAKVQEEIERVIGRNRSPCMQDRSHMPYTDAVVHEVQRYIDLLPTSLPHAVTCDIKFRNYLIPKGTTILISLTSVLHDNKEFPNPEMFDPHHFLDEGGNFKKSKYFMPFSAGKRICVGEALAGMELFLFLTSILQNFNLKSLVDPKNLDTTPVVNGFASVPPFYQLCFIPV
Data set [10] can be described thus: AUC (infinity) in Sprague-Dawley rat at 1 mg/kg, iv or 3 mg/kg, po by LC-ESI-MS/MS analysis. Type of data set: ADME, organism-based. To be noted: in vivo. In outline: as §1
For another data set, the target named is Cytochrome P450 2D6 (Homo sapiens, UniProt P10635). Description: Inhibition of CYP2D6 (unknown origin). Type of data set: ADME.
Sequence of Cytochrome P450 2D6 (P10635 whole entry): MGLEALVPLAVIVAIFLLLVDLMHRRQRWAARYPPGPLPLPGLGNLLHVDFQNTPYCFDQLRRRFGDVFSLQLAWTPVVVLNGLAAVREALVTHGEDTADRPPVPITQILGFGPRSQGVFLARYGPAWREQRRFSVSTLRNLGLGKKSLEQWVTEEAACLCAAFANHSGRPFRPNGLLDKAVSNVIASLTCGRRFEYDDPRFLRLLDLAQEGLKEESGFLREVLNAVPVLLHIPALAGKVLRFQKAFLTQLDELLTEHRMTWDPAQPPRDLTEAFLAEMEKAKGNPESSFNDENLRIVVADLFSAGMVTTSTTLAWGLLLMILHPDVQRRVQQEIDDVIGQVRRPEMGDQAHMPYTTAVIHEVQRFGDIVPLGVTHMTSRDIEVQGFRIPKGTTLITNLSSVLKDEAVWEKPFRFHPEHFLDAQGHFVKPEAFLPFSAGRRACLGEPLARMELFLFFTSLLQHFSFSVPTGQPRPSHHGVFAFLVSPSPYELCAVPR
The target of data set [11] is T2, Cytochrome P450 3A4. In words: Inhibition of CYP3A4 (unknown origin) in the presence of midozolam. Type of data set: ADME.
For data set [12], the target named is T3, Cholesteryl ester transfer protein (Homo sapiens) (UniProt P11597).
T3 sequence (whole entry): T1 sequence (P11597 whole entry)
In words: Inhibition of CETP in human plasma at 100 uM measured every 30 mins for 120 mins by fluorescence method. In outline:
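Pooled EDTA plasma from healthy male donors (final 50%) with compound in DMSO (final 1%). The reaction is started with fluorescent donor solution. Ex/em 485/535 nm, read every 30 min for 120 min at 37 °C. Activity is the 30–90 min slope. Torcetrapib (1 or 10 µM) and DMSO define 100% and 0% inhibition. IC50 is fitted to duplicate wells by a logistic equation.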

Structures are written as SMILES. Bounds are passed on as bounds.

As usually defined, the IC50 is the midpoint of a concentration-inhibition curve. By logD is commonly meant lipophilicity at a set pH, counting ionised and neutral species. Read a high logD as higher lipophilicity. The compound `CCC(CC)CC1(C(=O)Nc2ccccc2SC(=O)C(C)C)CCCCC1` [DALCETRAPIB] had a half-maximal inhibitory concentration (IC50) in data set [1] of 4100 nM. This compound gave a logD in [2] of over 6.

In the case of `CCCC(=O)N1[C@H](CC)C[C@H](N(Cc2cc(C(F)(F)F)cc(C(F)(F)F)c2)c2ncc(Br)cn2)C[C@@H]1Cc1ccccc1` (racemic), the half-inhibitory concentration (IC50) in data set [1] was determined as 510 nM.

For the compound `CCOC(=O)N1c2ccc(C(F)(F)F)cc2[C@@H](N(Cc2cc(C(F)(F)F)cc(C(F)(F)F)c2)C(=O)OC)C[C@H]1CC` [TORCETRAPIB], the Activity result in the data set with Rattus norvegicus [3], with NCI-H295R and in the data set on Rattus norvegicus [4] was “Toxic” each time. The compound further came in with a logD in data set [2] of over 4.

In turn, `CC[C@@H]1C[C@H](N(Cc2cc(C(F)(F)F)cc(C(F)(F)F)c2)c2ncc(N3CCOCC3)cn2)C[C@H](Cc2ccccc2)N1C(=O)OC(C)(C)C` (racemic) showed a half-inhibitory concentration (IC50) in data set [1] of 164 nM.

The term half-life denotes how long it takes for the measured level to halve. A high value points to slow loss. In general, bioavailability refers to the share of a dose that reaches the circulation, judged against a reference dose that is usually intravenous. A high value points to much systemic uptake. For orientation: AUC(0-inf) means the area under the concentration-time curve extrapolated to infinity. Read a low AUC(0-inf) as less exposure. In data set [5], `CC[C@@H]1C[C@H](N(Cc2cc(C(F)(F)F)cc(C(F)(F)F)c2)c2ncc(N3CCOCC3)cn2)C[C@H](CC)N1C(=O)O[C@H]1CC[C@H](C(=O)O)CC1` showed a half-life of 5.6 h. Besides, the Vd in data set [6] amounted to 0.67 L/kg. The same compound returned a bioavailability in [7] of 58%. Further, the half-maximal inhibitory concentration (IC50) on Cytochrome P450 3A4 [8] is over 50000 nM; against Cytochrome P450 2C9, over 50000 nM; in data set [1], 150 nM; against Cytochrome P450 2D6, over 50000 nM; on Cytochrome P450 3A4 [11], 25000 nM. The clearance in [9] was 1.5 mL/min/kg. In [10], the AUC(0-inf) was determined as 28.5 µM·h.

For the compound `Cc1cc(C)c2c(c1)[C@@H](N(Cc1cc(C(F)(F)F)cc(C(F)(F)F)c1)c1nnn(C)n1)CCCN2C[C@H]1CC[C@H](C(=O)O)CC1` [EVACETRAPIB], the IC50 in data set [1] is 110 nM. In data set [2], this compound gave a pH-dependent lipophilicity (logD) of 5.7.

Consider `CC[C@@H]1C[C@H](N(Cc2cc(C(F)(F)F)cc(C(F)(F)F)c2)c2ncc(Br)cn2)C[C@H](Cc2ccccc2)N1C(=O)OC(C)(C)C`, for which the 50% inhibitory concentration (IC50) in data set [1] amounted to 77 nM.

`CC[C@@H]1C[C@H](N(Cc2cc(OC)cc(C(F)(F)F)c2)c2ncc(Br)cn2)C[C@H](Cc2ccccc2)N1C(=O)OC(C)(C)C` (racemic) displayed a half-inhibitory concentration (IC50) in [1] of over 10000 nM.

In the case of `CCNC(=O)N1[C@H](CC)C[C@H](N(Cc2cc(C(F)(F)F)cc(C(F)(F)F)c2)c2ncc(Br)cn2)C[C@@H]1Cc1ccccc1` (racemic), the half-inhibitory concentration (IC50) in data set [1] was found to be 4800 nM.

In data set [5], `CC[C@@H]1C[C@H](N(Cc2cc(C(F)(F)F)cc(C(F)(F)F)c2)c2ncc(N3CCOCC3)cn2)C[C@H](Cc2ccccc2)N1C(=O)OC(C)(C)C` gave a half-life of 7.4 h. For the same compound, in data set [6], the Vd is 0.7 L/kg. In addition, the bioavailability in data set [7] came out at 3%. The IC50 is over 50000 nM at Cytochrome P450 3A4 [8]; over 50000 nM on Cytochrome P450 2C9; 60 nM in data set [1]; over 50000 nM against Cytochrome P450 2D6; over 50000 nM on Cytochrome P450 3A4 [11]. Further, the clearance in data set [9] was 1.67 mL/min/kg. Also, in data set [10], the AUC(0-inf) worked out at 0.456 µM·h.

For orientation: inhibition means the drop in the measured response relative to a control, in per cent. A lower inhibition goes with little suppression. On to `CC[C@@H]1C[C@H](N(Cc2cc(C(F)(F)F)cc(C(F)(F)F)c2)C(=O)OC)CCN1C(=O)OC(C)(C)C` (racemic), for which, in data set [12], the inhibition is 70%.

Compound `CC[C@@H]1C[C@H](N(Cc2cc(C(F)(F)F)cc(C(F)(F)F)c2)C(=O)OC)C[C@H](Cc2ccccc2)N1C(=O)OC(C)(C)C` (racemic) returned an IC50 in [1] of 771 nM.

`CC[C@@H]1C[C@H](N(Cc2cc(C(F)(F)F)cc(C(F)(F)F)c2)C(=O)OC)C[C@H](CC)N1C(=O)OC(C)(C)C`: 1300 nM corresponded to half-maximal inhibition in data set [1] (IC50).

In data set [1], `CC[C@@H]1C[C@H](N(Cc2cc(Cl)cc(C(F)(F)F)c2)c2ncc(Br)cn2)C[C@H](Cc2ccccc2)N1C(=O)OC(C)(C)C` (racemic) showed a 50% inhibitory concentration (IC50) of 240 nM.

In [1], `CC[C@@H]1C[C@H](N(Cc2cc(C(F)(F)F)cc(C(F)(F)F)c2)c2ncc(Br)cn2)C[C@H](Cc2ccccc2)N1C(=O)OC(C)C` (racemic) showed an IC50 of 200 nM.

For `CC[C@@H]1C[C@H](N(Cc2cc(C(F)(F)F)cc(C(F)(F)F)c2)c2ncc(N3CCOCC3)cn2)C[C@H](CC)N1C(=O)OC(C)C`, the half-life in data set [5] was 4.6 h. Moreover, in data set [6], the Vd was determined as 2.35 L/kg. Further, the bioavailability in [7] was 35%. For the same compound, the IC50 at Cytochrome P450 3A4 [8] is over 50000 nM; at Cytochrome P450 2C9 it was 6600 nM; in data set [1], 60 nM; against Cytochrome P450 2D6 it was over 30000 nM; on Cytochrome P450 3A4 [11], 2200 nM. The compound further showed a clearance in data set [9] of 10 mL/min/kg. Also, in data set [10], the AUC(0-inf) is 2.75 µM·h.

In data set [1], `CC[C@@H]1C[C@H](N(Cc2cc(C(F)(F)F)cc(C(F)(F)F)c2)c2ncc(Br)cn2)C[C@H](Cc2ccccc2)N1C(=O)OC(C)(C)C` (racemic) yielded an IC50 of 160 nM.

`CC[C@@H]1C[C@H](N(Cc2cc(C(F)(F)F)cc(C(F)(F)F)c2)c2ncc(OC)cn2)C[C@H](Cc2ccccc2)N1C(=O)OC(C)(C)C` (racemic) gave an IC50 in data set [1] of 71 nM.
